Test results published in ChEMBL document CHEMBL4138161, “Discovery of simplified sampangine derivatives as novel fungal biofilm inhibitors” (Eur J Med Chem, 2018).
In brackets after ≈: the same amount, converted by molar mass. Activity calls are given as the source filed them. The rule behind the calls is not given here.

Key:
Candida parapsilosis = experiment: Antifungal activity against Candida parapsilosis 22019 after 24 hrs by spectrophotometric analysis; type: functional; settings: Lodderomyces parapsilosis, 22019, 24 h
Method in brief: (§1)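 Broth microdilution in RPMI 1640, inoculum 5×10^3 CFU/mL, compounds from 6.4 mg/mL DMSO stocks, 35 ℃ for 24 h. Growth read as OD600; MIC80 taken as lowest concentration giving 80% growth inhibition. Triplicate.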

Trichophyton rubrum = experiment: Antifungal activity against Trichophyton rubrum Cmccftla after 24 hrs by spectrophotometric analysis; type: functional; method in brief: as §1
Nakaseomyces glabratus = experiment: Antifungal activity against Candida glabrata 537 after 24 hrs by spectrophotometric analysis; type: functional; settings: Nakaseomyces glabratus, 537, 24 h; method in brief: as §1
Candida albicans [1] = experiment: Antifungal activity against Candida albicans SC5314 after 24 hrs by spectrophotometric analysis; type: functional; settings: SC5314, 24 h; method in brief: as §1
Nannizzia gypsea = experiment: Antifungal activity against Microsporum gypseum Cmccfmza after 24 hrs by spectrophotometric analysis; type: functional; method in brief: as §1
Cryptococcus neoformans = experiment: Antifungal activity against Cryptococcus neoformans 32609 after 24 hrs by spectrophotometric analysis; type: functional; settings: Cryptococcus neoformans, 32609, 24 h; method in brief: as §1
Aspergillus fumigatus = experiment: Antifungal activity against Aspergillus fumigatus 07544 after 24 hrs by spectrophotometric analysis; type: functional; settings: Aspergillus fumigatus, 07544, 24 h; method in brief: as §1
Candida albicans [2] = experiment: Antibiofilm activity against Candida albicans SC5314 assessed inhibition of yeast-to-hypha morphological transition at 0.2 to 2 ug/ml after 3 hrs; type: functional, organism-based
Method in brief: (§2)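 Yeast-to-hypha transition in YPD with 10% (v/v) FBS across compound concentrations; cell morphology photographed after 3 h at 37°C.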

Candida albicans [3] = experiment: Antifungal activity against Candida albicans SC5314 after 48 hrs by spectrophotometric analysis; type: functional; settings: SC5314, 48 h
Candida albicans [4] = experiment: Antibiofilm activity against Candida albicans SC5314 assessed inhibition of yeast-to-hypha morphological transition at 0.5 ug/ml after 3 hrs; type: functional, organism-based; method in brief: as §2

| SMILES | MIC80 (Candida parapsilosis) [µg/mL] | MIC80 (Trichophyton rubrum) [µg/mL] | MIC80 (Nakaseomyces glabratus) [µg/mL] | MIC80 (Candida albicans [1]) [µg/mL] | MIC80 (Nannizzia gypsea) [µg/mL] | MIC80 (Cryptococcus neoformans) [µg/mL] | MIC80 (Aspergillus fumigatus) [µg/mL] | inhibition (Candida albicans [2]) | MIC80 (Candida albicans [3]) [µg/mL] | Activity (Candida albicans [4]) |
| --- | --- | --- | --- | --- | --- | --- | --- | --- | --- | --- |
| Cc1ccnc2c1C(=O)c1ccn(C)c1C2=O | > 64 | > 64 | > 64 | > 64 | > 64 | > 64 | > 64 | – | – | – |
| O=C1c2cc([N+](=O)[O-])sc2C(=O)c2c(C3CCNCC3)ccnc21 | > 64 | > 64 | > 64 | > 64 | 64 (≈ 186 µM) | 32 (≈ 93.2 µM) | > 64 | – | – | – |
| Cc1ccnc2c1[C@H](O)c1sc([N+](=O)[O-])cc1[C@H]2O (relative stereo) | > 64 | > 64 | > 64 | > 64 | > 64 | > 64 | > 64 | – | – | – |
| COc1ccccc1-c1ccnc2c1C(=O)c1sc([N+](=O)[O-])cc1C2=O | 16 (≈ 43.7 µM) | 16 (≈ 43.7 µM) | > 64 | 16 (≈ 43.7 µM) | 16 (≈ 43.7 µM) | 8 (≈ 21.8 µM) | 16 (≈ 43.7 µM) | – | – | – |
| Cc1ccnc2c1C(=O)c1scc(N)c1C2=O | > 64 | > 64 | > 64 | 32 (≈ 131 µM) | > 64 | > 64 | > 64 | – | – | – |
| O=C1c2cc([N+](=O)[O-])sc2C(=O)c2cccnc21 | 2 (≈ 7.69 µM) | 0.5 (≈ 1.92 µM) | 1 (≈ 3.84 µM) | 0.5 (≈ 1.92 µM) | 0.5 (≈ 1.92 µM) | 0.5 (≈ 1.92 µM) | 1 (≈ 3.84 µM) | – | – | – |
| CC(c1ccccc1)c1ccnc2c1C(=O)c1sc([N+](=O)[O-])cc1C2=O (centres undefined) | 4 (≈ 11 µM) | 1 (≈ 2.74 µM) | 8 (≈ 22 µM) | 4 (≈ 11 µM) | 1 (≈ 2.74 µM) | 0.5 (≈ 1.37 µM) | 4 (≈ 11 µM) | – | – | – |
| O=C1c2cc([N+](=O)[O-])sc2C(=O)c2c(-c3ccccc3[N+](=O)[O-])ccnc21 | > 64 | 16 (≈ 42 µM) | > 64 | 16 (≈ 42 µM) | 8 (≈ 21 µM) | 4 (≈ 10.5 µM) | 64 (≈ 168 µM) | – | – | – |
| Cc1ccnc2c1[C@H](O)c1sc([N+](=O)[O-])cc1[C@@H]2O (relative stereo) | 8 (≈ 28.7 µM) | 2 (≈ 7.19 µM) | 2 (≈ 7.19 µM) | 2 (≈ 7.19 µM) | 8 (≈ 28.7 µM) | 4 (≈ 14.4 µM) | 16 (≈ 57.5 µM) | – | – | – |
| Cc1ccnc2c1C(=O)c1sc([N+](=O)[O-])cc1C2=O | 1 (≈ 3.65 µM) | 0.5 (≈ 1.82 µM) | 1 (≈ 3.65 µM) | 0.25 (≈ 0.912 µM) | 2 (≈ 7.29 µM) | 0.5 (≈ 1.82 µM) | 2 (≈ 7.29 µM) | – | – | – |
| Cc1ccnc2c1C(=O)c1sc(N)cc1C2=O | > 64 | 8 (≈ 32.7 µM) | > 64 | > 64 | > 64 | > 64 | > 64 | – | – | – |
| Cc1ccnc2cc3cc([N+](=O)[O-])sc3cc12 | > 64 | 4 (≈ 16.4 µM) | 16 (≈ 65.5 µM) | > 64 | > 64 | > 64 | > 64 | – | – | – |
| O=C1c2cc([N+](=O)[O-])sc2C(=O)c2c(-c3ccco3)ccnc21 | 4 (≈ 12.3 µM) | 16 (≈ 49 µM) | 4 (≈ 12.3 µM) | 4 (≈ 12.3 µM) | 8 (≈ 24.5 µM) | 2 (≈ 6.13 µM) | 16 (≈ 49 µM) | – | – | – |
| CCCc1cnc2c(c1)C(=O)c1sc([N+](=O)[O-])cc1C2=O | 4 (≈ 13.2 µM) | 1 (≈ 3.31 µM) | 4 (≈ 13.2 µM) | 2 (≈ 6.62 µM) | 1 (≈ 3.31 µM) | 0.5 (≈ 1.65 µM) | 4 (≈ 13.2 µM) | – | – | – |
| CC(C)(C)c1cnc2c(c1)C(=O)c1sc([N+](=O)[O-])cc1C2=O | 4 (≈ 12.6 µM) | 1 (≈ 3.16 µM) | 4 (≈ 12.6 µM) | 2 (≈ 6.32 µM) | 1 (≈ 3.16 µM) | 1 (≈ 3.16 µM) | 4 (≈ 12.6 µM) | – | – | – |
| Cc1cnc2c(c1C)C(=O)c1sc([N+](=O)[O-])cc1C2=O | 0.5 (≈ 1.73 µM) | 0.5 (≈ 1.73 µM) | 1 (≈ 3.47 µM) | 0.25 (≈ 0.867 µM) | 1 (≈ 3.47 µM) | 0.5 (≈ 1.73 µM) | 1 (≈ 3.47 µM) | inactive | 4 (≈ 13.9 µM) | Active |
| Cc1ccc(C(C)c2ccnc3c2C(=O)c2sc([N+](=O)[O-])cc2C3=O)o1 (centres undefined) | > 64 | 1 (≈ 2.71 µM) | > 64 | > 64 | 1 (≈ 2.71 µM) | 0.25 (≈ 0.679 µM) | 32 (≈ 86.9 µM) | – | – | – |
| O=C1c2ccccc2-c2nccc3ccnc1c23 [SAMPANGINE] | 4 (≈ 17.2 µM) | 16 (≈ 68.9 µM) | 16 (≈ 68.9 µM) | 0.5 (≈ 2.15 µM) | > 64 | 2 (≈ 8.61 µM) | 16 (≈ 68.9 µM) | – | – | – |
